Laboratory results taken from ChEMBL document CHEMBL4680175, “Sulfonamide-based ring-fused analogues for CAN508 as novel carbonic anhydrase inhibitors endowed with antitumor activity: Design, synthesis, and in vitro biological evaluation” (Eur J Med Chem, 2020).
pIC50, pKi: −log10 of the molar value. Values belong to the compound of their own block, whether it stands above or below them. Active and inactive are the calls of the source. The rule behind the calls is not given here.

Experiments:
Carbonic anhydrase 1 = Carbonic anhydrase 1 (Homo sapiens, UniProt P00915); assay: Inhibition of recombinant human carbonic anhydrase 1 preincubated with enzyme for 15 mins by phenol red dye based stopped flow CO2 hydrase assay
Carbonic anhydrase 2 = Carbonic anhydrase 2 (Homo sapiens, UniProt P00918); assay: Inhibition of recombinant human carbonic anhydrase 2 preincubated with enzyme for 15 mins by phenol red dye based stopped flow CO2 hydrase assay
Carbonic anhydrase 9 = Carbonic anhydrase 9 (Homo sapiens, UniProt Q16790); assay: Inhibition of recombinant human carbonic anhydrase 9 preincubated with enzyme for 15 mins by phenol red dye based stopped flow CO2 hydrase assay
[1] = biological target: Cyclin-dependent kinase 2/cyclin E1 (Homo sapiens, UniProt P24941); assay: Inhibition of CDK2/cyclin E (unknown origin) expressed in baculovirus infected Sf21 insect cells using histone H1 as substrate in presence of [gamma33P]ATP
CDK9/cyclin T1 = CDK9/cyclin T1 (Homo sapiens, UniProt P50750); assay: Inhibition of human full-length N-terminal GST/His6-tagged CDK9 (1 to 372 residues)/His6-tagged Cyclin-T1 (1 to 726 residues) expressed in sf9 cells using (YSPTSPS)2KK peptide as substrate in presence of [gamma33P]ATP
Carbonic anhydrase 12 = Carbonic anhydrase 12 (Homo sapiens, UniProt O43570); assay: Inhibition of recombinant human carbonic anhydrase 12 preincubated with enzyme for 15 mins by phenol red dye based stopped flow CO2 hydrase assay
SK-OV-3 = assay: Antitumor activity against human SK-OV-3 cells assessed as cell growth inhibition at 10 uM incubated for 48 hrs by sulforhodamine B assay; format: functional; conditions: read-out: GI
Method in brief: (§1)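 NCI Drug Evaluation Branch protocol: primary single-dose screen at 10 μM across a 57-line human cancer panel. Drug exposure is 48 h. Cell growth and viability are read by sulforhodamine B assay. Data are given as a mean graph of percent growth of treated cells and reported as percentage growth inhibition (GI%).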

HCT-116 = assay: Antitumor activity against human HCT116 cells assessed as cell growth inhibition at 10 uM incubated for 48 hrs by sulforhodamine B assay; format: functional; conditions: read-out: GI; method in brief: as §1
UO-31 = assay: Antitumor activity against human UO-31 cells assessed as cell growth inhibition at 10 uM incubated for 48 hrs by sulforhodamine B assay; format: functional; conditions: read-out: GI
Method in brief: (§2)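 NCI one-dose screen: 57-cell-line panel exposed at 10 μM for 48 h, Drug Evaluation Branch protocol. Growth and viability read by sulforhodamine B; data given as percent growth inhibition from the mean-graph of percent growth of treated cells.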

CCRF-CEM = assay: Antitumor activity against human CCRF-CEM cells assessed as cell growth inhibition at 10 uM incubated for 48 hrs by sulforhodamine B assay; format: functional; conditions: read-out: GI; method in brief: as §1
SK-MEL-5 = assay: Antitumor activity against human SK-MEL-5 cells assessed as cell growth inhibition at 10 uM incubated for 48 hrs by sulforhodamine B assay; format: functional; conditions: read-out: GI; method in brief: as §1
A498 = assay: Antitumor activity against human A498 cells assessed as cell growth inhibition at 10 uM incubated for 48 hrs by sulforhodamine B assay; format: functional; conditions: read-out: GI; method in brief: as §1
RPMI-8226 = assay: Antitumor activity against human RPMI8226 cells assessed as cell growth inhibition at 10 uM incubated for 48 hrs by sulforhodamine B assay; format: functional; conditions: read-out: GI; method in brief: as §1
NCI/ADR-RES = assay: Antitumor activity against human NCI/ADR-RES cells assessed as cell growth inhibition at 10 uM incubated for 48 hrs by sulforhodamine B assay; format: functional, cell-based; method in brief: as §1
SF-539 = assay: Antitumor activity against human SF539 cells assessed as cell growth inhibition at 10 uM incubated for 48 hrs by sulforhodamine B assay; format: functional; conditions: read-out: GI; method in brief: as §1
Hs-578T = assay: Antitumor activity against human HS 578T cells assessed as cell growth inhibition at 10 uM incubated for 48 hrs by sulforhodamine B assay; format: functional; conditions: read-out: GI; method in brief: as §1
IGROV-1 = assay: Antitumor activity against human IGROV1 cells assessed as cell growth inhibition at 10 uM incubated for 48 hrs by sulforhodamine B assay; format: functional; conditions: read-out: GI; method in brief: as §1
NCI-H460 = assay: Antitumor activity against human NCI-H460 cells assessed as cell growth inhibition at 10 uM incubated for 48 hrs by sulforhodamine B assay; format: functional; conditions: read-out: GI; method in brief: as §1
KM12 = assay: Antitumor activity against human KM12 cells assessed as cell growth inhibition at 10 uM incubated for 48 hrs by sulforhodamine B assay; format: functional; conditions: read-out: GI; method in brief: as §1
ACHN = assay: Antitumor activity against human ACHN cells assessed as cell growth inhibition at 10 uM incubated for 48 hrs by sulforhodamine B assay; format: functional; conditions: read-out: GI; method in brief: as §1
DU-145 = assay: Antitumor activity against human DU-145 cells assessed as cell growth inhibition at 10 uM incubated for 48 hrs by sulforhodamine B assay; format: functional; conditions: read-out: GI; method in brief: as §1
SF-268 = assay: Antitumor activity against human SF268 cells assessed as cell growth inhibition at 10 uM incubated for 48 hrs by sulforhodamine B assay; format: functional; conditions: read-out: GI; method in brief: as §1
OVCAR-8 = assay: Antitumor activity against human OVCAR-8 cells assessed as cell growth inhibition at 10 uM incubated for 48 hrs by sulforhodamine B assay; format: functional; conditions: read-out: GI; method in brief: as §1
U-251 = assay: Antitumor activity against human U251 cells assessed as cell growth inhibition at 10 uM incubated for 48 hrs by sulforhodamine B assay; format: functional; conditions: read-out: GI; method in brief: as §2
BT-549 = assay: Antitumor activity against human BT-549 cells assessed as cell growth inhibition at 10 uM incubated for 48 hrs by sulforhodamine B assay; format: functional; conditions: read-out: GI; method in brief: as §1
HCT-15 = assay: Antitumor activity against human HCT15 cells assessed as cell growth inhibition at 10 uM incubated for 48 hrs by sulforhodamine B assay; format: functional; conditions: read-out: GI; method in brief: as §1
Malme-3M = assay: Antitumor activity against human MALME-3M cells assessed as cell growth inhibition at 10 uM incubated for 48 hrs by sulforhodamine B assay; format: functional; conditions: read-out: GI; method in brief: as §1
T47D = assay: Antitumor activity against human T-47D cells assessed as cell growth inhibition at 10 uM incubated for 48 hrs by sulforhodamine B assay; format: functional; conditions: read-out: GI; method in brief: as §2
CAKI-1 = assay: Antitumor activity against human CAKI-1 cells assessed as cell growth inhibition at 10 uM incubated for 48 hrs by sulforhodamine B assay; format: functional; conditions: read-out: GI; method in brief: as §1
SW-620 = assay: Antitumor activity against human SW620 cells assessed as cell growth inhibition at 10 uM incubated for 48 hrs by sulforhodamine B assay; format: functional; conditions: read-out: GI; method in brief: as §2
SR = assay: Antitumor activity against human SR cells assessed as cell growth inhibition at 10 uM incubated for 48 hrs by sulforhodamine B assay; format: functional; conditions: read-out: GI; method in brief: as §2
MDA-MB-231 = assay: Antitumor activity against human MDA-MB-231/ATCC cells assessed as cell growth inhibition at 10 uM incubated for 48 hrs by sulforhodamine B assay; format: functional; conditions: read-out: GI; method in brief: as §1
RXF 393 = assay: Antitumor activity against human RXF 393 cells assessed as cell growth inhibition at 10 uM incubated for 48 hrs by sulforhodamine B assay; format: functional; conditions: read-out: GI; method in brief: as §1
HOP-92 = assay: Antitumor activity against human HOP92 cells assessed as cell growth inhibition at 10 uM incubated for 48 hrs by sulforhodamine B assay; format: functional; conditions: read-out: GI; method in brief: as §1
LOX IMVI = assay: Antitumor activity against human LOX IMVI cells assessed as cell growth inhibition at 10 uM incubated for 48 hrs by sulforhodamine B assay; format: functional; conditions: read-out: GI; method in brief: as §1
SNB-75 = assay: Antitumor activity against human SNB-75 cells assessed as cell growth inhibition at 10 uM incubated for 48 hrs by sulforhodamine B assay; format: functional; conditions: read-out: GI; method in brief: as §2
UACC-62 = assay: Antitumor activity against human UACC-62 cells assessed as cell growth inhibition at 10 uM incubated for 48 hrs by sulforhodamine B assay; format: functional; conditions: read-out: GI; method in brief: as §2
SN12C = assay: Antitumor activity against human SN12C cells assessed as cell growth inhibition at 10 uM incubated for 48 hrs by sulforhodamine B assay; format: functional; conditions: read-out: GI; method in brief: as §1
M14 = assay: Antitumor activity against human M14 cells assessed as cell growth inhibition at 10 uM incubated for 48 hrs by sulforhodamine B assay; format: functional; conditions: read-out: GI; method in brief: as §1
OVCAR-3 = assay: Antitumor activity against human OVCAR-3 cells assessed as cell growth inhibition at 10 uM incubated for 48 hrs by sulforhodamine B assay; format: functional; conditions: read-out: GI; method in brief: as §1
MDA-MB-435 = assay: Antitumor activity against human MDA-MB-435 cells assessed as cell growth inhibition at 10 uM incubated for 48 hrs by sulforhodamine B assay; format: functional; conditions: read-out: GI; method in brief: as §1
SK-MEL-2 = assay: Antitumor activity against human SK-MEL-2 cells assessed as cell growth inhibition at 10 uM incubated for 48 hrs by sulforhodamine B assay; format: functional; conditions: read-out: GI; method in brief: as §1
NCI-H522 = assay: Antitumor activity against human NCI-H522 cells assessed as cell growth inhibition at 10 uM incubated for 48 hrs by sulforhodamine B assay; format: functional; conditions: read-out: GI; method in brief: as §1
NCI-H322M = assay: Antitumor activity against human NCI-H322M cells assessed as cell growth inhibition at 10 uM incubated for 48 hrs by sulforhodamine B assay; format: functional; conditions: read-out: GI; method in brief: as §1
786-0 = assay: Antitumor activity against human 786-0 cells assessed as cell growth inhibition at 10 uM incubated for 48 hrs by sulforhodamine B assay; format: functional; conditions: read-out: GI; method in brief: as §1

CDK9/cyclin T1, sequence (O60563 whole entry, the tested form may be a part): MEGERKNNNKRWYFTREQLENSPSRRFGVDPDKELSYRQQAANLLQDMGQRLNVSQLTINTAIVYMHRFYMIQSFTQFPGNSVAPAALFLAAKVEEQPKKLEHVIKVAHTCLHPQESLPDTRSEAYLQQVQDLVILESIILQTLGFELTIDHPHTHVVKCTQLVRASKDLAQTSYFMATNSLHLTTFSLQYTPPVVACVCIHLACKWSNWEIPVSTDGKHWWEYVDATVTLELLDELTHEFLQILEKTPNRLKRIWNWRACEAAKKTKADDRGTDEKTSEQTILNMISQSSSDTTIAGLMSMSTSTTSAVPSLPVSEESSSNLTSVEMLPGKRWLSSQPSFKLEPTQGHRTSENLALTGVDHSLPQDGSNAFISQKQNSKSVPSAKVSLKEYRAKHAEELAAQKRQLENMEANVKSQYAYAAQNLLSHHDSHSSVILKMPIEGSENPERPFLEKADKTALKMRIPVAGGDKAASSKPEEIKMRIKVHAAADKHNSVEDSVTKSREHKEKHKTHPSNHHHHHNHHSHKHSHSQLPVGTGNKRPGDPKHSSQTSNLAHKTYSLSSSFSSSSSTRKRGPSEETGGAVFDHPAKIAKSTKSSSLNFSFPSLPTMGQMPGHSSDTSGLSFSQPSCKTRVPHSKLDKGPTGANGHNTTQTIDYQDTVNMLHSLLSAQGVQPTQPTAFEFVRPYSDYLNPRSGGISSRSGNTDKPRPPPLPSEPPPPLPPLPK
CDK9/cyclin T1, sequence (P50750 whole entry, the tested form may be a part): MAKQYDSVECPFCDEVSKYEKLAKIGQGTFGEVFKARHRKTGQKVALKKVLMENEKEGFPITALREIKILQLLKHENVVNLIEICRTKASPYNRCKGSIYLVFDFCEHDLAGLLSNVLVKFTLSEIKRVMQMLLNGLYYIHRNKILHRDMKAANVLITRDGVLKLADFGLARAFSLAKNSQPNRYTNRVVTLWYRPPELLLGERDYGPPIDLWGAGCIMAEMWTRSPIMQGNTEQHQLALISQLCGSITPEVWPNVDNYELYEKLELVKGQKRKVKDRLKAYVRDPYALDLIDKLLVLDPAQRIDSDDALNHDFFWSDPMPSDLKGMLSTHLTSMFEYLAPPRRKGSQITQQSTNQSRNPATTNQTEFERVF
Carbonic anhydrase 12, sequence (O43570 whole entry): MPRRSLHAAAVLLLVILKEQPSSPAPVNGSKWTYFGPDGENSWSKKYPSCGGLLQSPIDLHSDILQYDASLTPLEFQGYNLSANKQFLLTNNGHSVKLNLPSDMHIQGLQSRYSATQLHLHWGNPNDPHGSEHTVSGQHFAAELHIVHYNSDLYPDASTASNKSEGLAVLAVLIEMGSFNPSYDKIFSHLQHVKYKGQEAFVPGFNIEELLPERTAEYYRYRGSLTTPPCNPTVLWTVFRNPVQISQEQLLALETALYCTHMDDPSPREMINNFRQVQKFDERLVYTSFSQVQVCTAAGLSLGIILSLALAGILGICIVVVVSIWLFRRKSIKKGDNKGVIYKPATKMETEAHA
Carbonic anhydrase 1, sequence (P00915 whole entry): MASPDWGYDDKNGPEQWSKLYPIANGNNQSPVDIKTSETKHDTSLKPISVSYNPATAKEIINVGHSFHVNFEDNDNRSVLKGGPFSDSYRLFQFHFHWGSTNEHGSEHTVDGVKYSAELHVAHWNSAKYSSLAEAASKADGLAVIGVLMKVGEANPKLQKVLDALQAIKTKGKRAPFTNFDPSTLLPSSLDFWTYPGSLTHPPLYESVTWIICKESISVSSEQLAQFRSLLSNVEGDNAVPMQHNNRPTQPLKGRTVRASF

pKi (Carbonic anhydrase 1): 6.17
pKi (Carbonic anhydrase 2): 7.84
pKi (Carbonic anhydrase 9): 8.22
pIC50 [1]: < 4.90
pIC50 (CDK9/cyclin T1): < 4.90
pKi (Carbonic anhydrase 12): 7.50
SMILES: Nc1nn2c(-c3ccc(F)cc3)ccnc2c1/N=N/c1ccc(S(N)(=O)=O)cc1

pKi (Carbonic anhydrase 1): 5.94
pKi (Carbonic anhydrase 2): 8.15
pKi (Carbonic anhydrase 9): 7.40
pIC50 [1]: < 4.90
pIC50 (CDK9/cyclin T1): < 4.90
pKi (Carbonic anhydrase 12): 7.23
SMILES: Nc1nn2c(-c3cccs3)ccnc2c1/N=N/c1ccc(S(N)(=O)=O)cc1

pKi (Carbonic anhydrase 1): 6.11
pKi (Carbonic anhydrase 2): 7.47
pKi (Carbonic anhydrase 9): 7.55
pIC50 [1]: < 4.90
pIC50 (CDK9/cyclin T1): < 4.90
pKi (Carbonic anhydrase 12): 7.73
SMILES: Nc1nn2cc(-c3ccc(F)cc3)[nH]c2c1/N=N/c1ccc(S(N)(=O)=O)cc1
inhibition of growth at 10 µM (SK-OV-3): 26%
inhibition of growth at 10 µM (HCT-116): 37%
inhibition of growth at 10 µM (UO-31): 42%
inhibition of growth at 10 µM (CCRF-CEM): 33%
inhibition of growth at 10 µM (SK-MEL-5): 23%
inhibition of growth at 10 µM (A498): 60%
inhibition of growth at 10 µM (RPMI-8226): 27%
Activity (NCI/ADR-RES): inactive
inhibition of growth at 10 µM (SF-539): 27%
inhibition of growth at 10 µM (Hs-578T): 33%
inhibition of growth at 10 µM (IGROV-1): 38%
inhibition of growth at 10 µM (NCI-H460): 41%
inhibition of growth at 10 µM (KM12): 27%
inhibition of growth at 10 µM (ACHN): 48%
inhibition of growth at 10 µM (DU-145): 30%
inhibition of growth at 10 µM (SF-268): 23%
inhibition of growth at 10 µM (OVCAR-8): 21%
inhibition of growth at 10 µM (U-251): 24%
inhibition of growth at 10 µM (BT-549): 26%
inhibition of growth at 10 µM (HCT-15): 40%
inhibition of growth at 10 µM (Malme-3M): 42%
inhibition of growth at 10 µM (T47D): 22%
inhibition of growth at 10 µM (CAKI-1): 53%
inhibition of growth at 10 µM (SW-620): 23%
inhibition of growth at 10 µM (SR): 33%
inhibition of growth at 10 µM (MDA-MB-231): 25%
inhibition of growth at 10 µM (RXF 393): 40%
inhibition of growth at 10 µM (HOP-92): 25%
inhibition of growth at 10 µM (LOX IMVI): 36%
inhibition of growth at 10 µM (SNB-75): 44%
inhibition of growth at 10 µM (UACC-62): 29%
inhibition of growth at 10 µM (SN12C): 31%
inhibition of growth at 10 µM (M14): 35%
inhibition of growth at 10 µM (OVCAR-3): 21%
inhibition of growth at 10 µM (MDA-MB-435): 22%
inhibition of growth at 10 µM (SK-MEL-2): 30%
inhibition of growth at 10 µM (NCI-H522): 45%
inhibition of growth at 10 µM (NCI-H322M): 58%
inhibition of growth at 10 µM (786-0): 32%
